One test has as its target P2Y purinoceptor 12 (Homo sapiens, UniProt Q9H244). The test is described as follows: Displacement of [33P]ADP from human recombinant P2Y12 receptor expressed in CHO cells. It counts as cell-based. The essentials:
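Washed membranes from CHO cells expressing synthetic human P2Y12, incubated 1 h at room temperature with 0.2 nM 33P-MeSADP in 50 mM Tris/100 mM NaCl/1 mM EDTA. Compound was tested as a 7-point 3-fold series in triplicate. Nonspecific binding was defined with 300 nM 2-MeSADP, followed by filtration.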

Test [1] in a line: Antiplatelet aggregation activity against adenosine diphosphate-induced human platelet rich plasma assessed as inhibition of platelet aggregation by turbidimetric method. The following applies: Homo sapiens, Platelet, Plasma. It counts as functional. The essentials:
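Human PRP, prepared by two-step centrifugation and adjusted to 330 000 platelets/μL with PPP. Compound was preincubated 5 min at 37 °C in 0.5% DMSO, then 20 μM ADP was added. OD626 was read kinetically for 15 min at 37 °C with mixing between reads.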

The next test concerns Platelet. Put plainly: Relative potency, ratio of IC50 for drug to IC50 for AZD-6140 for platelet aggregation in human platelet rich plasma. It counts as functional.

Experimental findings from ChEMBL document CHEMBL1157562, “Piperazinyl glutamate pyridines as potent orally bioavailable P2Y12 antagonists for inhibition of platelet aggregation” (J Med Chem, 2010) are described below.

Chain of P2Y purinoceptor 12 (Q9H244 whole entry): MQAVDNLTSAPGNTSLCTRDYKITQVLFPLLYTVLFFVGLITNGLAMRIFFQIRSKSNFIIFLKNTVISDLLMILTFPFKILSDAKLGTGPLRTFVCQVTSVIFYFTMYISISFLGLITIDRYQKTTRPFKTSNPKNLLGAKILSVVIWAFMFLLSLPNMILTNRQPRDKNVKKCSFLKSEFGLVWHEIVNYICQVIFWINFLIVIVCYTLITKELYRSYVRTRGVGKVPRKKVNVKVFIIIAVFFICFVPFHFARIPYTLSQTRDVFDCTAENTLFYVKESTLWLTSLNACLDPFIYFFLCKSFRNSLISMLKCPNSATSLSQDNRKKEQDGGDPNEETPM

A word on the Ki: it is the dissociation constant of the complex between target and ligand, obtained from inhibition or displacement. Usually IC50 stands for the point on the concentration scale where inhibition reaches its midpoint. For the compound `CCCCOC(=O)N1CCN(C(=O)[C@H](CCC(=O)O)NC(=O)c2cc(OC3CCN(C(C)C)CC3)cc(-c3ccccc3)n2)CC1`, the Ki on P2Y purinoceptor 12 was 10 nM. Further, in test [1], the half-inhibitory concentration (IC50) was determined as 880 nM. Also, the “Ratio IC50” value in the test on Platelet is on record as 0.75.

Take `CCCCCOC(=O)N1CCN(C(=O)[C@H](CCC(=O)O)NC(=O)c2cc(OC(=O)N3CCCCC3)cc(-c3ccccc3)n2)CC1`: the Ki on P2Y purinoceptor 12 worked out at 11 nM. For the same compound, in test [1], the IC50 came out at 2100 nM. Besides, the “Ratio IC50” value in the test with Platelet is reported as 1.3.

For `CCCCCOC(=O)N1CCN(C(=O)[C@H](CCC(=O)O)NC(=O)c2cc(NC(=O)CN(C)C)cc(-c3ccccc3)n2)CC1`, the Ki on P2Y purinoceptor 12 came out at 4.1 nM. For the same compound, the IC50 in test [1] came out at 5600 nM. Also, in the test on Platelet, the “Ratio IC50” value amounted to 6.4.

For the compound `CCCCCOC(=O)N1CCN(C(=O)[C@H](CCC(=O)O)NC(=O)c2cc(OC3CCN(C)CC3)cc(-c3ccccc3)n2)CC1`, the Ki on P2Y purinoceptor 12 stood at 5 nM. For the same compound, the concentration for half-maximal inhibition (IC50) in test [1] is 1800 nM. Moreover, the “Ratio IC50” value in the test with Platelet is 1.8.

Turning to `CCCCCOC(=O)N1CCN(C(=O)[C@H](CCC(=O)O)NC(=O)c2cc(NCCOC)cc(-c3ccccc3)n2)CC1`, at P2Y purinoceptor 12, the inhibition constant Ki was determined as 9.8 nM. Also, the IC50 in test [1] came out at 3200 nM. In the test on Platelet, the “Ratio IC50” value is on record as 4.9.

For `CCCCCOC(=O)N1CCN(C(=O)[C@H](CCC(=O)O)NC(=O)c2cc(OCCC)cc(-c3ccccc3)n2)CC1`, the Ki at P2Y purinoceptor 12 came out at 18 nM. In addition, in test [1], the IC50 is 22000 nM. Moreover, the “Ratio IC50” value in the test on Platelet was 28.

As to `CCCCOC(=O)N1CCN(C(=O)[C@H](CCC(=O)O)NC(=O)c2cc(OC3CCN(C(C)=O)CC3)cc(-c3ccccc3)n2)CC1`, the inhibitory constant (Ki) on P2Y purinoceptor 12 came out at 2.8 nM. For the same compound, the IC50 in test [1] was determined as 1200 nM. Also, the “Ratio IC50” value in the test on Platelet was 1.1.

Turning to `CCCCOC(=O)N1CCN(C(=O)[C@H](CCC(=O)O)NC(=O)c2cc(OC3CCN(C(=O)COC)CC3)cc(-c3ccccc3)n2)CC1`, on P2Y purinoceptor 12, the Ki worked out at 2.4 nM. Further, the IC50 in test [1] worked out at 520 nM. In addition, in the test with Platelet, the “Ratio IC50” value turned out to be 0.78.

As for `CCCCOC(=O)N1CCN(C(=O)[C@H](CCC(=O)O)NC(=O)c2cc(NCCOC)cc(-c3ccccc3)n2)CC1`, the Ki on P2Y purinoceptor 12 was 2.4 nM. Further, the concentration for half-maximal inhibition (IC50) in test [1] amounted to 3200 nM. In the test on Platelet, the “Ratio IC50” value stood at 2.4.

Regarding `CCCCOC(=O)N1CCN(C(=O)[C@H](CCC(=O)O)NC(=O)c2cc(OC3CCOCC3)cc(-c3ccccc3)n2)CC1`, the Ki at P2Y purinoceptor 12 is 10 nM. The 50% inhibitory concentration (IC50) in test [1] was 4100 nM. Moreover, the “Ratio IC50” value with Platelet was found to be 6.3.

Take `CCCCCOC(=O)N1CCN(C(=O)[C@H](CCC(=O)O)NC(=O)c2cc(CCCCO)cc(-c3ccccc3)n2)CC1`: the Ki on P2Y purinoceptor 12 turned out to be 3.6 nM. Moreover, the IC50 in test [1] is 3200 nM. In the test with Platelet, the “Ratio IC50” value is 4.2.

`CCCCCOC(=O)N1CCN(C(=O)[C@H](CCC(=O)O)NC(=O)c2cc(N3CCC(COCCC)CC3)cc(-c3ccccc3)n2)CC1`: the Ki on P2Y purinoceptor 12 came out at 22 nM. Moreover, the half-inhibitory concentration (IC50) in test [1] was found to be 8900 nM. In addition, in the test with Platelet, the “Ratio IC50” value is reported as 12.

Consider `CCCCOC(=O)N1CCN(C(=O)[C@H](CCC(=O)O)NC(=O)c2cc(OCCC3CCCCN3)cc(-c3ccccc3)n2)CC1` (stereo partly drawn), for which the inhibition constant Ki on P2Y purinoceptor 12 turned out to be 3.7 nM. Besides, the IC50 in test [1] is 810 nM. Moreover, the “Ratio IC50” value in the test on Platelet stood at 0.88.

For the compound `CCCCOC(=O)N1CCN(C(=O)[C@H](CCC(=O)O)NC(=O)c2cc(OCC3CCN(S(=O)(=O)CC)CC3)cc(-c3ccccc3)n2)CC1`, the Ki on P2Y purinoceptor 12 was found to be 5.3 nM. In test [1], the half-inhibitory concentration (IC50) came to 3000 nM. For the same compound, in the test with Platelet, the “Ratio IC50” value is listed as 2.8.

`CCCCCCOC(=O)N1CCN(C(=O)[C@H](CCC(=O)O)NC(=O)c2cc(OCCN)cc(-c3ccccc3)n2)CC1`: the Ki at P2Y purinoceptor 12 amounted to 8.4 nM. In addition, in test [1], the IC50 stood at 4500 nM. Besides, the “Ratio IC50” value in the test on Platelet is reported as 7.9.

In the case of `CCCCCOC(=O)N1CCN(C(=O)[C@H](CCC(=O)O)NC(=O)c2cc(NC(=O)N3CCC(COC)CC3)cc(-c3ccccc3)n2)CC1`, on P2Y purinoceptor 12, the Ki amounted to 43 nM. Besides, the IC50 in test [1] amounted to 4500 nM. Besides, the “Ratio IC50” value with Platelet is given as 5.2.

For the compound `CCCCCOC(=O)N1CCN(C(=O)[C@H](CCC(=O)O)NC(=O)c2cc(OC3CCN(S(=O)(=O)CC)CC3)cc(-c3ccccc3)n2)CC1`, the Ki at P2Y purinoceptor 12 came out at 5.1 nM. Also, in test [1], the IC50 turned out to be 5300 nM. Besides, the “Ratio IC50” value in the test on Platelet was 5.

Consider `CCCCCOC(=O)N1CCN(C(=O)[C@H](CCC(=O)O)NC(=O)c2cc(N3CCC(NC)CC3)cc(-c3ccccc3)n2)CC1`, for which the Ki at P2Y purinoceptor 12 stood at 6.5 nM. Further, the IC50 in test [1] came to 1000 nM. Further, the “Ratio IC50” value in the test with Platelet turned out to be 1.1.

`CCCCOC(=O)N1CCN(C(=O)[C@H](CCC(=O)O)NC(=O)c2cc(OCCC3CCCNC3)cc(-c3ccccc3)n2)CC1` (stereo partly drawn): the Ki at P2Y purinoceptor 12 was found to be 2.5 nM. Besides, in test [1], the concentration for half-maximal inhibition (IC50) came out at 1000 nM. Also, the “Ratio IC50” value in the test with Platelet was determined as 0.67.

On to `CCOC(=O)N1CCN(C(=O)[C@H](CCC(=O)O)NC(=O)c2cc(O)cc(-c3ccccc3)n2)CC1`, for which the inhibitory constant (Ki) on P2Y purinoceptor 12 was 62 nM. Also, in test [1], the IC50 was 24000 nM. Besides, the “Ratio IC50” value with Platelet is listed as 41.

In the case of `CCCCOC(=O)N1CCN(C(=O)[C@H](CCC(=O)O)NC(=O)c2cc(OCC3CCN(C(C)=O)CC3)cc(-c3ccccc3)n2)CC1`, the Ki at P2Y purinoceptor 12 worked out at 3.9 nM. Besides, in test [1], the IC50 worked out at 2100 nM. Moreover, in the test on Platelet, the “Ratio IC50” value was 1.4.

In the case of `CCOC(=O)N1CCN(C(=O)[C@H](CCC(=O)O)NC(=O)c2cc(N(C)CCO)cc(-c3ccccc3)n2)CC1`, the inhibition constant (Ki) at P2Y purinoceptor 12 was 87 nM. Also, the IC50 in test [1] turned out to be 57000 nM. Also, the “Ratio IC50” value in the test on Platelet was 26.

For the compound `CCCCOC(=O)N1CCN(C(=O)[C@H](CCC(=O)O)NC(=O)c2cc(OCCC3CCNCC3)cc(-c3ccccc3)n2)CC1`, on P2Y purinoceptor 12, the inhibition constant (Ki) was found to be 3 nM. Also, the 50% inhibitory concentration (IC50) in test [1] came out at 460 nM. In addition, the “Ratio IC50” value in the test on Platelet is 0.45.

With `CCOC(=O)N1CCN(C(=O)[C@H](CCC(=O)O)NC(=O)c2cc(NCCO)cc(-c3ccccc3)n2)CC1`, the inhibition constant (Ki) on P2Y purinoceptor 12 is 117 nM. The concentration for half-maximal inhibition (IC50) in test [1] amounted to 12000 nM. Further, the “Ratio IC50” value with Platelet is given as 14.

For the compound `CCCCCOC(=O)N1CCN(C(=O)[C@H](CCC(=O)O)NC(=O)c2cc(NC(=O)OCCCN)cc(-c3ccccc3)n2)CC1`, on P2Y purinoceptor 12, the Ki is 1.9 nM. For the same compound, the IC50 in test [1] came to 5700 nM. Moreover, the “Ratio IC50” value in the test on Platelet was 3.9.

On to `CCCCCOC(=O)N1CCN(C(=O)[C@H](CCC(=O)O)NC(=O)c2cc(N3CCCCC3)cc(-c3ccccc3)n2)CC1`, for which the Ki on P2Y purinoceptor 12 amounted to 5.5 nM. Moreover, the IC50 in test [1] is 16000 nM. Moreover, the “Ratio IC50” value with Platelet turned out to be 18.

As for `CCOC(=O)N1CCN(C(=O)[C@H](CCC(=O)O)NC(=O)c2cc(OCCCOC)cc(-c3ccccc3)n2)CC1`, the inhibitory constant (Ki) at P2Y purinoceptor 12 is 69 nM. For the same compound, the IC50 in test [1] was 8200 nM. Besides, in the test on Platelet, the “Ratio IC50” value was determined as 11.

As to `CCCCCOC(=O)N1CCN(C(=O)[C@H](CCC(=O)O)NC(=O)c2cc(C(=O)N3CCCCC3)cc(-c3ccccc3)n2)CC1`, the Ki at P2Y purinoceptor 12 worked out at 2.8 nM. The IC50 in test [1] came to 910 nM. Also, the “Ratio IC50” value in the test with Platelet is 2.2.

For `CCCCCOC(=O)N1CCN(C(=O)[C@H](CCC(=O)O)NC(=O)c2cc(NC(=O)NCC3CCNCC3)cc(-c3ccccc3)n2)CC1`, the Ki on P2Y purinoceptor 12 worked out at 1.4 nM. The IC50 in test [1] was 5600 nM. For the same compound, the “Ratio IC50” value in the test with Platelet stood at 3.8.

On to `CCCCCOC(=O)N1CCN(C(=O)[C@H](CCC(=O)O)NC(=O)c2cc(NC(=O)OCC)cc(-c3ccccc3)n2)CC1`, for which the inhibitory constant (Ki) at P2Y purinoceptor 12 amounted to 11 nM. In test [1], the IC50 is 9300 nM. The “Ratio IC50” value with Platelet came out at 15.

For the compound `CCCCCOC(=O)N1CCN(C(=O)[C@H](CCC(=O)O)NC(=O)c2cc(C(=O)NC3CCOCC3)cc(-c3ccccc3)n2)CC1`, the Ki on P2Y purinoceptor 12 turned out to be 4.6 nM. Moreover, the IC50 in test [1] was 5600 nM. In the test on Platelet, the “Ratio IC50” value turned out to be 10.
